Series [1] is described as follows: Antiviral activity against Enterovirus 71 BrCr infected in African green monkey Vero cells assessed as inhibition of virus-induced cytopathic effect after 4 days by MTT assay. It counts as functional, cell-based, Human enterovirus 71 (strain BRCR). Summed up:
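EV71 strain BrCr grown in Vero cells kept in DMEM with 2% FBS; titer by TCID50 end-point dilution. Vero cells inoculated with 100 × TCID50 virus plus serially diluted compounds (DMSO stocks); ribavirin positive control. After four days, morphology checked by light microscopy and viability by MTT to give CPE inhibition rate; IC50 by Forecast function. Mean ± SD, three independent assays, quadruplicate per concentration.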
A general note: Damage to the host cells serves as the signal in cytopathic effect assays.

A short description of series [2]: Cytotoxicity against African green monkey Vero cells after 4 days by MTT assay. In kind it is cell-based. Conditions: chlorocebus sabaeus; call rule not given here. Summed up: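 Vero cells treated or untreated with serially diluted compounds (100 mM DMSO stocks) for four days, viability read by MTT; CC50 calculated by Forecast function. Mean ± SD of three independent assays, each concentration in quadruplicate.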

A short description of series [3]: Selectivity index, ratio of CC50 for African green monkey Vero cells to IC50 for Enterovirus 71 BrCr. In kind it is functional. Summed up:
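SI computed as CC50 (Vero, 4-day MTT) divided by IC50 (EV71 BrCr CPE inhibition, 100 × TCID50, 4-day MTT) for each compound.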

The mark [4] stands for this setting: Enterovirus A, Vero, 96 h, read-out: IC50.

A value given as a limit tells only on which side of the number the result lay.

The term IC50 denotes the concentration that gives 50% inhibition. One may read the CC50 as the concentration that lowers cell viability or growth by half. Take `CC(=O)C[C@H]1[C@@H]2C[C@]3(CC=C(C)C)C(=O)[C@@]1(C(=O)c1ccccc1)C(=O)[C@@](CC=C(C)C)(C3=O)C2(C)C`: the IC50 in series [1] (setting [4]) is 31.1 µM. In series [2], the half-maximal cytotoxic concentration (CC50) at 96 h was 47 µM. Further, the “Ratio CC50/IC50” value in series [3] is 1.5.

Take `CC(=O)C[C@@H]1[C@@H]2C[C@]3(CC=C(C)C)C(=O)[C@@]1(C(=O)c1ccc(O)c(O)c1)C(=O)[C@@](CC=C(C)C)(C3=O)C2(C)C`: the IC50 entry in series [1] (vero) is recorded as “Not Active”. Consider `CC(C)=CCC/C(C)=C/C[C@@H]1C[C@@]2(CC=C(C)C)C(=O)[C@H](C(=O)C(C(=O)c3ccccc3)=C2O)C1(C)C`, for which, in series [1] (vero), the IC50 result is “Not Active”. Consider `CC(C)=CCC/C(C)=C/C[C@@H]1C[C@@]2(CC=C(C)C)C(=O)C(OC(=O)c3ccccc3)=C(O)[C@H](C2=O)C1(C)C`, for which the half-maximal inhibitory concentration (IC50) in series [1] (setting [4]) is 16.1 µM. This compound returned a CC50 at 96 h in series [2] of 37.8 µM. Besides, in series [3], the “Ratio CC50/IC50” value came to 2.4. For the compound `C=C(C)C(=O)CC/C(C)=C/C[C@@H]1C[C@@]2(CC=C(C)C)C(=O)[C@H](C(=O)C(C(=O)c3ccccc3)=C2O)C1(C)C`, the IC50 entry in series [1] (vero) is “Not Active”. Still for that read-out and setting: to `C=C(CCC=C(C)C)C(=O)C[C@H]1C[C@@]2(CC=C(C)C)C(=O)[C@H](C(=O)C(C(=O)c3ccccc3)=C2O)C1(C)C` belongs “Not Active”. Turning to `CC(C)=CC[C@@]12C[C@@H](C)C(C)(C)[C@@H](C(=O)C(C(=O)c3ccccc3)=C1O)C2=O`, the IC50 entry in series [1] (vero) is “Not Active”.

Regarding `C=C(C)[C@@H](O)CC/C(C)=C/C[C@@H]1C[C@@]2(CC=C(C)C)C(=O)[C@H](C(=O)C(C(=O)c3ccccc3)=C2O)C1(C)C`, in series [1] (vero), the IC50 entry is “Not Active”. As to `CC(C)=CCC/C(C)=C/C[C@H]1C[C@@]23C[C@@H](C(C)(C)O)OC2=C(C(=O)c2ccccc2)C(=O)[C@H](C3=O)C1(C)C`, the half-inhibitory concentration (IC50) entry in series [1] (vero) is on record as “Not Active”. The same measure, in the same setting: to `CC(C)=CCC/C(C)=C/C[C@H]1C[C@@]23C[C@H](O)C(C)(C)OC2=C(C(=O)c2ccccc2)C(=O)[C@H](C3=O)C1(C)C` belongs “Not Active”. On the same count and under the same terms, to `C=C(C)[C@H](O)CC/C(C)=C/C[C@H]1C[C@@]2(CC=C(C)C)C(=O)[C@](CC=C(C)C)(C(=O)C(C(=O)c3ccc(O)c(O)c3)=C2O)C1(C)C` belongs “Not Active”; to `CC(C)=CCC/C(C)=C/C[C@H]1C[C@@]2(CC=C(C)C)C(=O)[C@](CC=C(C)C)(C(=O)C(C(=O)c3cccc(O)c3)=C2O)C1(C)C`, “Not Active”. On the same count and under the same terms, with `COc1cc(O)c2c(=O)c3c(O)cc(O)c(OC)c3oc2c1` the entry was “Not Active”; with `COc1cc(O)c2c(=O)c3cc(CC=C(C)C)c(O)c(O)c3oc2c1C/C=C(\C)CCC=C(C)C`, “Not Active”. Take `COc1c(CC=C(C)C)c(O)c2c(=O)c3ccc(O)c(O)c3oc2c1CC=C(C)C` [DULXANTHONE B]: in series [1] (vero), the 50% inhibitory concentration (IC50) entry is “Not Active”. Turning to `CC(C)=CCC/C(C)=C/C[C@@H]1C[C@]2(CC=C(C)C)C(=O)[C@@](CC=C(C)C)(C(=O)C(C(=O)c3ccc(O)c(O)c3)=C2O)[C@@]1(C)CCC=C(C)C` [OBLONGIFOLIN C], in series [1] (vero), the IC50 entry is recorded as “Not Active”. Regarding `NC(=O)c1ncn([C@@H]2O[C@H](CO)[C@@H](O)[C@H]2O)n1` [RIBAVIRIN], the IC50 in series [1] (setting [4]) is 253 µM. Besides, the CC50 at 96 h in series [2] is more than 1000 µM. For the same compound, the “Ratio CC50/IC50” value in series [3] was more than 4.

Source of the values: ChEMBL document CHEMBL3232875, “Prenylated benzoylphloroglucinols and xanthones from the leaves of Garcinia oblongifolia with antienteroviral activity” (J Nat Prod, 2014).
